Compound activity as filed in PubChem.
A3G deaminase – blocks human APOBEC3G single-stranded DNA deamination; Q9HC16; recombinant A3G, ssDNA deamination FAM/TAMRA fluorescence; inhibition, % at 20 µM; hit rate 0.28% among 330,000; AID 493012;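 active = inhibition of at least 40% at 20 µM, with no more than 30% in the related APOBEC3A deaminase screen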;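 also: plate controls were DMSO wells with A3G for no effect and wells lacking A3G enzyme for full effect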
Target sequence (Q9HC16 whole entry, looked up): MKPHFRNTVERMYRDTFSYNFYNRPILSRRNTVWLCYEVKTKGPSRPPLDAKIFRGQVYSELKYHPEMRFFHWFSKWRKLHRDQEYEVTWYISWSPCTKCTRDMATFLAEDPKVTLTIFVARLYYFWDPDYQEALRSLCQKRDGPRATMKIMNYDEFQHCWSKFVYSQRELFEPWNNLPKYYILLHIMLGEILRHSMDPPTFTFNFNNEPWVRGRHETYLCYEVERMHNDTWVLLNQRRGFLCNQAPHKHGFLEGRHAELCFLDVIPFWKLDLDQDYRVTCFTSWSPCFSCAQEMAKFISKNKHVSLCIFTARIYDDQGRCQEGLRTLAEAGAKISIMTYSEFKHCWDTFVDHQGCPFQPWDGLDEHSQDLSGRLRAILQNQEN
A3A deaminase – inhibitors of human APOBEC3A DNA deaminase. recombinant A3A, FAM/TAMRA ssDNA deamination fluorescence. hit rate 0.41% among 330,000. inhibition, % at 20 µM. P31941;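 active = at least 40% inhibition at 20 µM here, with at most 30% in a related deaminase screen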;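 also: plate controls were A3A with DMSO for no effect and wells lacking A3A enzyme for full effect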
Target sequence (P31941 whole entry, looked up): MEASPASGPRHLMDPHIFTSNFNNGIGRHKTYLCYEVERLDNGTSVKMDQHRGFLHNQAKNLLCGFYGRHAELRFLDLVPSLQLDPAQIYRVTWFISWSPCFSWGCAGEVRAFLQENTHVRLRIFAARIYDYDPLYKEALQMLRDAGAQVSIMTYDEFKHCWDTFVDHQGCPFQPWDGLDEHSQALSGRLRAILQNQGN
HKDC1 inhibitor – blocks human hexokinase HKDC1 activity. recombinant HKDC1, G6PDH/diaphorase resazurin coupled fluorescence. AID 493160. inhibition, % at 20 µM. hit rate 0.16% among 340,000;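 active = inhibition above about 35% when tested at 20 µM, limit read from the data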;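 also: plate controls were DMSO wells with enzyme for no effect and DMSO wells lacking enzyme for full effect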
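Assay system: in-house recombinant HK5 (HKDC1) enzyme. Input: HKDC1 at 5 µg/mL. Medium: Tris pH 8.0 buffer with MgCl2, Tween-20, BSA, BME. Dosing: single 20 µM dose. Schedule: 90 min reaction incubation at room temperature, dark. Signal: resazurin-to-resorufin fluorescence via G6PDH and diaphorase coupling, 525/613 nm. Controls: DMSO-enzyme wells negative, buffer-substituted wells positive.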
M18AAP inhibitor – PfM18AAP enzyme inhibition. recombinant PfM18AAP, H-Glu-NHMec fluorogenic cleavage. inhibition, % at 7.35 µM. hit rate 1.2% among 290,000. AID 1822;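 active = inhibition above the campaign mean inhibition over all tested compounds plus 3 SD, cut at about 28% in these data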;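 also: 0% = plate median of test compound wells and 100% = 2 mM ZnCl2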
UBC9 SUMO inh – inhibitors of human SUMOylation (UBC9) | HTRF SUMOylation assay, SAE1/SAE2 + UBC9, in vitro | inhibition, % at 35 µM | hit rate 0.36% among 290,000; in the data active = inhibition above about 50%, passing the limit was not always enough
PfGluPho inh – PfG6PD (Plasmodium falciparum) enzyme inhibition; PfGluPho enzyme, NADPH resazurin-diaphorase fluorescence; inhibition, % at 20 µM; hit rate 0.78% among 350,000; AID 504690;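 active = inhibition reaching at least a set limit at 20 µM in the primary screen, cut at about 59% in these data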;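 also: 0% = DMSO wells with substrate and 100% = DMSO wells lacking glucose-6-phosphate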
APOBEC3A confirm – APOBEC3A (human) deaminase inhibition, confirmed; shares compounds with A3A deaminase; recombinant A3A, ssDNA deaminase UDG fluorescence assay; inhibition, % at 20 µM; hit rate 63% among 1,400; AID 493151;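 active = inhibition reaching a set limit, 80% of the first screen's cutoff, at 20 µM in any replicate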;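 also: plate controls were DMSO wells with A3A for no effect and wells lacking A3A enzyme for full effect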
UDG A3A counter – counter-screen for APOBEC3A inhibitors: UDG; UDG counterscreen, FAM/TAMRA uracil oligo fluorescence; shares compounds with A3A deaminase; AID 504714; 1,000 tested, under 10 active; inhibition, % at 20 µM; call rule not given here
* marks the source's active call; other numbers are inactive results; . = no result shown. Shown are actives, neighbours in structure and some others; about 2.4% of the full set was active somewhere.

SMILES	A3G deaminase	A3A deaminase	HKDC1 inhibitor	M18AAP inhibitor	UBC9 SUMO inh	PfGluPho inh	APOBEC3A confirm	UDG A3A counter
C[N+](C)(C)C/C=C1/COCO1	18	48*	-6	-2	6	-14	76*	4
COC(=O)c1nc2cc3c(cc2c(C)c1C(=O)OC)OCO3	-9	-2	-2	-18	22	14	.	.
O=[N+]([O-])c1ccc(NC(=S)NCCc2ccccc2)cc1	-1	-1	0	-1	3	18	.	.
COC(=O)\C(C(C)=O)=C(/C=C/C=C/N(C)C)N(C)C	14	47*	-7	-1	15	16	35*	.
CCn1c(/C=C/c2ccc(O)cc2)nc2ccccc2c1=O	-6	-3	-2	-9	18	2	.	.
CCn1c(C)[n+](CC)c2ccc(C(=O)N(C)c3ccccc3)cc21	19	71*	-18	-14	14	11	80*	-2
COc1ccc(C(=O)NCC(=O)OCCCOC(=O)CNC(=O)c2ccc(OC)c(OC)c2)cc1OC	10	42*	0	2	6	-11	2	.
Cc1onc(-c2ccccc2Cl)c1C(=O)Nc1ccc(Cl)cn1	16	60*	-3	-3	7	5	1	.
CC(C)(C)[C@H]1COC(=O)[C@@H](Cc2ccc(F)cc2)C/C=C\C[C@@H](CC(=O)N[C@@H](CO)Cc2ccccc2)C(=O)N1	1	3	3	.	.	-4	.	.
N#CCCN(C(=O)COC(=O)CCc1c[nH]c2ccccc12)c1ccccc1	-13	-4	-4	.	.	-10	.	.
COC(=O)C1=C(C)N(CC2CC2)C(=NCc2cc(OC)c(OC)c(OC)c2)N[C@H]1c1ccccc1	16	47*	-4	-7	11	-1	56*	-5
CCOc1ccc(-c2c(C(=O)N/N=C/c3cccs3)nnn2-c2nonc2N)cc1	-5	-3	-7	7	.	-4	.	.
Cc1cccc(C(=O)OCC(=O)NCCNC(=O)COC(=O)c2cccc(C)c2C)c1C	6	40*	-10	2	-1	7	17	.
Nc1ccc2oc(CCc3ccccc3)nc2c1	-4	60*	6	13	-16	24	-7	-2
CC(Nc1ccc(F)cc1)=[N+](C)CCNS(=O)(=O)c1ccc(Cl)cc1	17	55*	-3	0	4	9	-8	.
CN(C(=O)Cc1c[nH]c2ccccc12)C(C(=O)Nc1ccc2c(c1)OCO2)c1ccccc1 (stereo unspecified)	-5	-2	8	2	-24	14	.	.
O=C(CNCc1ccc(Cl)cc1)NCc1ccco1	-4	-4	-4	0	4	10	.	.
COc1ccccc1N1CCN(/N=C/c2cccc(O)c2)CC1	-7	-6	-3	-8	-4	8	.	.
O=c1[nH]c(=S)n(-c2ccc(Br)cc2)c2ncccc12	-7	-3	0	.	.	6	.	.
CC(C)Cn1c(=S)[nH]c2cc(C(=O)O)ccc2c1=O	-3	4	-3	16	-20	-48	.	.
CCN1CCN(S(=O)(=O)c2ccc(Cl)c(C(=O)Nc3cc(Cl)ccc3N3CCOCC3)c2)CC1	28	54*	-4	4	-4	1	58*	0
COCCN=C1N[C@@H](c2ccc(Br)cc2)C(C(=O)OC)=C(C)N1Cc1ccccc1	14	54*	-2	-10	7	-6	40*	-2
N#C/C(=C/c1ccccc1OCc1ccc(F)cc1)c1ccc(C(=O)O)cc1	6	67*	-1	4	23	-13	8	.
CCOC(=O)CC(NS(=O)(=O)c1ccc2[nH]cc(C(=O)O)c(=O)c2c1)c1ccc(OCC)c(OC)c1 (stereo unspecified)	14	47*	-4	1	19	3	33*	.
O=C(c1ccccc1)N1CCN(C2c3cccc4cccc(c34)C2NS(=O)(=O)c2ccccc2)CC1 (stereo unspecified)	5	1	-34	-3	19	-29	.	.
SMILES	A3G deaminase	A3A deaminase	HKDC1 inhibitor	M18AAP inhibitor	UBC9 SUMO inh	PfGluPho inh	APOBEC3A confirm	UDG A3A counter
Cc1ccc(CSc2ncn(-c3ccccc3)n2)cc1	10	41*	-1	-5	4	20	2	.
CC(C)(C)c1ccc(NC(=O)C2=CN3CCS(=O)(=O)N=C3C=C2)cc1	9	51*	0	.	.	6	71*	-4
COc1ccccc1N1C(=N)S/C(=C\c2ccc(-c3ccccc3C(=O)O)o2)C1=O	28	44*	6	-6	35	-3	32*	-2
N#Cc1nc(-c2ccc(F)cc2)oc1N1CCN(C(=O)c2ccco2)CC1	-1	2	0	1	17	3	.	.
CN(C(=O)c1cccc(S(=O)(=O)N2CCCCC2)c1)C1CCS(=O)(=O)C1 (stereo unspecified)	-2	0	-4	.	.	-3	.	.
O=C(OCc1nc2ccsc2c(=O)[nH]1)c1ccccc1	-11	56*	1	.	.	3	-2	-2
C[N+]1(CCn2ccc3ccccc32)CCCCC1	14	63*	15	2	-1	2	68*	-1
CS(=O)(=O)NN1C(=O)c2ccccc2NC1c1ccccc1O (stereo unspecified)	-6	-1	-10	4	12	-15	.	.
N#C/C(=C\c1ccc(F)cc1)c1nc(-c2ccco2)cs1	-2	2	4	2	49	9	.	.
COc1ccc(CCCc2nnc(SCC(=O)Nc3ccc(C)c(C)c3)o2)cc1	27	50*	2	2	-6	-1	72*	4
COc1cc(NC(=S)NC(=O)c2ccco2)ccc1NC(=O)C(C)C	-17	1	-3	6	15	0	.	.
CCC(=O)Nc1ccc(-c2nnc(SCC(=O)Nc3nccs3)n2C)cc1	29	53*	2	-9	0	8	13	.
O=C(O)c1ccc(N2CCN(c3ccc(Cl)cc3)CC2)c([N+](=O)[O-])c1	-6	-1	0	10	2	-15	.	.
O=C(NCCN1CCOCC1)c1ccc(Cl)cc1[N+](=O)[O-]	-6	46*	-12	-8	21	7	10*	-1
c1ccc(C2=Nn3c(Cn4nnc5ccccc54)nnc3SC2)cc1	3	9	-1	9	-2	26	.	.
COc1ccc2c(CC(=O)N[C@@H](Cc3ccccc3)C(=O)O)cc(=O)oc2c1C	0	2	0	-12	3	-29	.	.
CC(C)N(CC(N)=O)c1ccc(S(=O)(=O)N2CCCC2)cn1	-8	-6	2	.	.	3	.	.
C=CCNC(=O)/C(=C\c1ccc2c(c1)OCO2)NC(=O)c1ccc(Br)cc1	-3	0	-5	6	0	-11	.	.
